Compound activity from PubChem BioAssay.
Hits are enriched below; roughly 4.9% of the tested compounds scored in any of these assays.
NF-kB expr up – activators of NF-kB expression in neurons, primary screen, cell-based, HTS; human neuronal cells, NF-kB reporter expression; stronger effect = higher value; fold change at 12.5 µM; 190,000 compounds, 1.6% hits; AID 1239, 2008; in the data active = fold change above about 3.3
STAT1 blocker – STAT1 signaling inhibitors, primary screen, cell-based, HTS, luciferase reporter; AID 920, 2007; NIH 3T3 STAT1-luciferase reporter, IFN-gamma, luminescence; inhibition, % at 5.5 µM; 200,000 compounds, 0.35% hits;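 active = inhibition above a set limit, the mean inhibition across all tested compounds plus 3 SD, cut at about 34% in these data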;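 note: 0% = IFN-gamma with DMSO and 100% = IFN-gamma with 300 µM nifuroxazide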
APP 5'UTR act – activators of APP 5'UTR luciferase reporter, primary screen, SH-SY5Y cells. activation, % at 2 µM. 190,000 compounds, 1% hits. AID 1276, 2008. SH-SY5Y APP 5'UTR luciferase reporter, luminescence; zero percent = DMSO vehicle wells;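 active = activation above a set limit, based on mean plus 3 SD of controls, cut at about 140% in these data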
STAT3 activator – IL-6 driven STAT3 reporter potentiators, primary screen, U3A cells, luciferase, luminescence, MLSCN library; IL-6 STAT3-luciferase reporter; 100% = signal with IL-6 EC80 alone; activation (% of control), % at 5.6 µM; 190,000 compounds, 0.91% hits; AID 871, 2007;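 active = activation above the screen-wide mean of compound activation plus 3 SD, cut at about 130% in these data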;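 note: 0% = background luminescence of wells with medium and substrate only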
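Test system: human U3A cells carrying STAT3-luciferase construct; control set: IL-6-only wells as 100% reference; timing: compound pre-incubation 1 h before IL-6, then 6 h stimulation at 37 °C; also added: IL-6 stimulus at 33 ng/mL final; evaluation: % activation versus median of IL-6-stimulated wells; detection: reporter luminescence signal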
STAT3 blocker – IL-6 driven STAT3 reporter inhibitors, primary screen, U3A cells, luciferase, luminescence, MLSCN library; IL-6 STAT3-luciferase reporter; host cell line lacks STAT1; inhibition, % at 5.5 µM; 190,000 compounds, 0.89% hits; AID 862, 2007;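 active = inhibition above the mean inhibition across all screened compounds plus 3 SD, cut at about 44% in these data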;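 note: 0% = DMSO only wells and 100% = 100 µM nifuroxazide control wells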
STAT1 activator – STAT1 signaling activators, primary screen, cell-based, HTS, luciferase reporter; NIH 3T3 STAT1-luciferase reporter, IFN-gamma, luminescence; 100% = IFN-gamma alone, no compound; activation (% of control), % at 5.5 µM; 200,000 compounds, 2.6% hits; AID 932, 2007;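 active = activation above the screen-wide mean activation plus 3 SD, cut at about 130% in these data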;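 note: raw ratio to IFN-gamma control signal so 100% means no change and 0% no light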
An asterisk follows results filed as active; . = no result shown.

SMILES	NF-kB expr up	STAT1 blocker	APP 5'UTR act	STAT3 activator	STAT3 blocker	STAT1 activator
O=C(CSc1nc(-c2ccccc2)ns1)N1CCOCC1	3	-47	116	94	18	142*
CCCSc1nc(C)c2cc(C)cc(C)c2n1	0.98	12	-3	98	0	89
CN(C)c1ccc(/C=N/n2ncc3ccccc32)cc1	3.1	-55	355*	95	12	150*
Cc1nc(CN(C)C(=O)c2ccccc2OC2CCN(S(C)(=O)=O)CC2)cs1	0.86	-9	3	106	1	106
COc1ccc(-c2noc(CCC(=O)O)n2)cc1	1.1	-9	12	94	15	108
CC(C)(C)c1ccc(/C=N/NC(=O)c2ccccn2)cc1	2.4	43*	168*	43	68*	59
O=[N+]([O-])CC(=Nc1ccc(Cl)cc1)N/N=C\c1oc(O)c2ccccc12	1.2	-5	-5	136*	-37	104
CCC(CC)c1nnc(NC(=O)C2COc3ccccc3O2)s1 (stereo unspecified)	2	-41	121	99	4	137*
CC(=O)OC(C(=O)NC1CCCCC1)c1ccc(Cl)c(Cl)c1 (stereo unspecified)	1	-6	4	106	0	104
COc1cccc(NC(=O)Nc2cccc(C(=O)O)c2)c1	1.6	88*	-51	23	92*	20
Cc1cnc(NC(=O)CSc2nnc(-c3ccccc3)o2)s1	2.5	-31	113	106	-3	129*
C/C(CC(=O)NC1CCCCC1)=N\NC(=O)c1ccccn1	1	-34	156*	104	0	130*
CCOC(=O)CC(NS(=O)(=O)c1ccc(OC)c(C)c1)c1cccc([N+](=O)[O-])c1 (stereo unspecified)	0.91	2	0	102	-4	98
CCOC(=O)C1CCN(Cc2ccc(O)c3ncccc23)CC1	10*	5	-41	100	2	96
CN(C)c1cccc(C(=O)OCC(=O)N2CCc3ccccc3C2)c1	1.1	-8	32	108	-8	106
CCOc1ccc(NC(=O)c2cc(F)c(F)cc2Cl)cc1OCC	1	-2	7	99	3	100
CC(NC(=O)CSc1nnc(-c2cccnc2)n1N)c1ccccc1 (stereo unspecified)	1.1	5	2	87	23	95
COc1ccc(C(C#N)N2CCC(c3ccccc3)=N2)cc1OC (stereo unspecified)	1.3	-22	-9	97	6	121
O=C1N/C(=C/c2ccc(N3CCCC3)cc2)C(=O)N1c1ccccc1	1.6	-34	39	104	-2	131*
Clc1cccc(/C=N/Nc2nc(Cl)nc3ccccc23)c1	2.5	-49	.	112	-8	145*
O=C(Nc1ccccc1)c1cc2n(n1)C(C(F)(F)F)CC(C1CC1)N2 (stereo unspecified)	2.3	-48	86	106	-4	142*
O=c1cc(NCCc2ccccc2)c2ccccc2o1	1.5	-16	50	92	12	113
COC(=O)c1[nH]c(=O)c2ccccc2c1OCc1ccccc1	3.8*	2	0	99	6	99
CCC1(C)Cc2ccccc2C(=S)N1 (stereo unspecified)	1.1	-5	3	103	2	104
c1ccc(CNc2ncnc3c2cnn3-c2ccccc2)cc1	2.1	-30	-18	99	7	127
SMILES	NF-kB expr up	STAT1 blocker	APP 5'UTR act	STAT3 activator	STAT3 blocker	STAT1 activator
Cc1cccnc1NC(=S)NCCc1ccccc1	2.1	-35	62	92	16	130*
c1ccc(-n2ncc3c(NCCN4CCOCC4)ncnc32)cc1	1.8	-36	30	106	-3	133*
Clc1ccccc1-c1nc(N/N=C/c2cccnc2)c2ccccc2n1	0.44	8	0	75	33	92
COc1cccc(-c2nc(-c3ccc4c(c3)NC(=O)CO4)cs2)c1	1.6	-48	52	102	6	142*
CCn1c(SCc2ccccc2Cl)nc2ccccc21	1.8	-20	5	97	7	118
O=C(CSCC(=O)Nc1nc(-c2ccc3c(c2)OCO3)cs1)Nc1nccs1	1.2	0	29	.	.	99
S=C(N/N=C/c1ccc2ncccc2c1)Nc1cccnc1	0.51	39*	7	44	68*	64
Cc1c(C=O)c2ccccc2n1CC(=O)NCc1ccc2c(c1)OCO2	0.68	16	22	101	0	84
CN(C)CCN(C(=O)c1ccc(N2C(=O)CCC2=O)cc1)c1nc2cc3c(cc2s1)OCCO3	2	-13	20	100	5	109
COc1ccc(NC(=O)c2cc([N+](=O)[O-])ccc2O)cc1	.	94*	-12	11	105*	14
O=C(COC(=O)Cc1ccc(Cl)cc1)Nc1c(F)cccc1F	1.3	4	-5	99	6	98
CN(C)c1ccc(N/C=C/C(=O)c2ccc(F)cc2)cc1	4.6*	-10	67	73	36	120
CCOC(=O)c1c(-c2ccccc2)cn2c(C)cc(C)nc12	1.1	-46	100	91	15	138*
Cc1[nH]c2ccccc2c1C(=O)C(=O)NCc1ccco1	1.2	5	4	96	13	94
Cc1ccc(-n2c(=O)[nH]c3ncccc3c2=O)cc1	1.1	-4	8	101	4	102
O=C(O)c1ccc(/C=N/Nc2cccc(C(F)(F)F)c2)cc1	1.1	-55	24	113	-7	149*
O=c1cc(-c2ccccc2Cl)oc2cc(O)cc(O)c12	1.2	-2	23	96	2	102
NC(=O)c1cccnc1Nc1cccc(F)c1	1.3	-15	0	109	-8	113
Cc1cn(-c2ccccc2)c(C)c1/C=N\Nc1nc(N2CCOCC2)nc(N2CCOCC2)n1	0.7	-4	-7	102	1	102
Cc1ccc(C(=O)CSc2ncnc3ccccc23)o1	3	-67	98	105	-1	159*
Cc1[nH]c2ccccc2c1Cc1n[nH]c(=S)n1C	1.2	-8	10	104	-1	106
CCN=c1scc(-c2ccccc2)n1/N=C/c1ccccn1	3	-76	166*	61	45*	170*
Cc1cc(C(=O)Nc2cccc(C(=O)O)c2)oc1C	7*	55*	-2	31	87*	49
